Experimental data reported in ChEMBL document CHEMBL4052710 (Bioorg Med Chem Lett, 2017).
Calls of active or inactive are those of the source. The calls are words filed in the database; no cut-off is given here.

Assays:
[1] = target: CDK4/Cyclin D3 (Homo sapiens) (UniProt P11802+P30281); experiment: Inhibition of human CDK4/CyclinD3 at 1 uM by enzymatic radiometric assay; type: protein-complex assay
Summary of the method: (§1)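 Kinase panel run through the Eurofins KinaseProfiler, with compound at a fixed 1 µM. Values are means of two independent experiments.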

NCI-H1299 = experiment: Growth inhibition of human H1299 cells incubated for 72 hrs by CCK8 assay; type: functional, cell-based; conditions: NCI-H1299, 72 h
[2] = target: CDK3/Cyclin E (Homo sapiens) (UniProt P24864+Q00526); experiment: Inhibition of human CDK3/CyclinE at 1 uM by enzymatic radiometric assay; type: protein-complex assay; summary of the method: as §1
CDK3/Cyclin E (Homo sapiens), sequence (P24864 whole entry, looked up): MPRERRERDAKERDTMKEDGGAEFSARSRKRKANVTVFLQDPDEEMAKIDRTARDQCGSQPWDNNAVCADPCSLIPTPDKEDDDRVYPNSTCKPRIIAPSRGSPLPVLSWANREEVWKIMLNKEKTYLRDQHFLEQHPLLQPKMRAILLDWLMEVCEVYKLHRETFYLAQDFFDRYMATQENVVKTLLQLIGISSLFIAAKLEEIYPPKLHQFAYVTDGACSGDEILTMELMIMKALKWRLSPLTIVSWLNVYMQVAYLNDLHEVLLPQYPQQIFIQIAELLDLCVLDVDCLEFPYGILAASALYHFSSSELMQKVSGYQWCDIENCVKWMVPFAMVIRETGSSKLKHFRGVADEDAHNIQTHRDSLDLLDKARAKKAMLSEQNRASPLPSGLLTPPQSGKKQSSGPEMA
CDK3/Cyclin E (Homo sapiens), sequence (Q00526 whole entry, looked up): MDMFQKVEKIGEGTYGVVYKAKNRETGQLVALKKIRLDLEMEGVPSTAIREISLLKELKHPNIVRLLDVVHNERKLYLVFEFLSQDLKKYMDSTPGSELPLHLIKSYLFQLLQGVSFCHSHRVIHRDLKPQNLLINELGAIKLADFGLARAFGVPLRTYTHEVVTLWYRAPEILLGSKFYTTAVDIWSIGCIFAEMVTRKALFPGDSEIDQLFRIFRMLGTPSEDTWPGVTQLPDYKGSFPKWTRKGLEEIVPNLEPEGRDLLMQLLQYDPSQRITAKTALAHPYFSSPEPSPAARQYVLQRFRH

[3] = target: Cyclin-dependent kinase 5/CDK5 activator 1 (Homo sapiens) (UniProt Q00535+Q15078); experiment: Inhibition of human CDK5/p35 at 1 uM by enzymatic radiometric assay; type: protein-complex assay
Cyclin-dependent kinase 5/CDK5 activator 1 (Homo sapiens), sequence (Q00535 whole entry): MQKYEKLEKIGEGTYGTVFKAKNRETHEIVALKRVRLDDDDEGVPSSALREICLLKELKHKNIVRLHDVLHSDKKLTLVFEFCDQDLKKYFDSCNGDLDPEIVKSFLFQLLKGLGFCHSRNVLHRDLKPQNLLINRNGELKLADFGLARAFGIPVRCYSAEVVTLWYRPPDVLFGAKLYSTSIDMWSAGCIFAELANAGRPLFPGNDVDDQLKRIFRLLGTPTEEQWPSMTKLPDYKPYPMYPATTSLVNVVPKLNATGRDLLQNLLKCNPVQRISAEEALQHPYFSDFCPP
Cyclin-dependent kinase 5/CDK5 activator 1 (Homo sapiens), sequence (Q15078 99-307 partner limits assumed): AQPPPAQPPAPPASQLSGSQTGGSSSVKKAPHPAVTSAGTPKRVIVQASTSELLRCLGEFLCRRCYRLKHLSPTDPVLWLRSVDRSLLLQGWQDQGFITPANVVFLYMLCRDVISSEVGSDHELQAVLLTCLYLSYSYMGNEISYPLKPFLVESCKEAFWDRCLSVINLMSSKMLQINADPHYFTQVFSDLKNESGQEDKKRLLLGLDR

[4] = target: CDK7/Cyclin H/MNAT1 (Homo sapiens) (UniProt P51946+P50613+P51948); experiment: Inhibition of human CDK7/CyclinH/MAT1 at 1 uM by enzymatic radiometric assay; type: protein-complex assay
[5] = target: CDK12/Cyclin K (Homo sapiens) (UniProt O75909+Q9NYV4); experiment: Inhibition of human CDK12/CyclinK at 1 uM by enzymatic radiometric assay; type: protein-complex assay; summary of the method: as §1
CDK12/Cyclin K (Homo sapiens), sequence (O75909 whole entry, looked up): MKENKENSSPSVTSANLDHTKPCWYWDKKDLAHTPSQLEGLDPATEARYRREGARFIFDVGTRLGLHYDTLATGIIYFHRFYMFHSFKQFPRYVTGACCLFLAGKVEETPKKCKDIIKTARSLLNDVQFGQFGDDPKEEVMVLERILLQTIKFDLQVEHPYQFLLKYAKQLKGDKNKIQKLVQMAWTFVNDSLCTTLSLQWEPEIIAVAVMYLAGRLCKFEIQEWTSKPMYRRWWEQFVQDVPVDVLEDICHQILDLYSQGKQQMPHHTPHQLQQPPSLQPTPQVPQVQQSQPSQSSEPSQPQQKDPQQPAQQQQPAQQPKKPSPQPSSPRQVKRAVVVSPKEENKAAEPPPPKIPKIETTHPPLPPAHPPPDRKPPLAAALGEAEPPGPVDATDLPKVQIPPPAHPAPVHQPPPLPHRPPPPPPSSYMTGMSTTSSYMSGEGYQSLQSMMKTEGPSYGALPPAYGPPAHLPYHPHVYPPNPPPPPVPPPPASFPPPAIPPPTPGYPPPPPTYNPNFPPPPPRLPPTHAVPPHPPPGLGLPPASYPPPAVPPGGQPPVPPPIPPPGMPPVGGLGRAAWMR
CDK12/Cyclin K (Homo sapiens), sequence (Q9NYV4 whole entry, looked up): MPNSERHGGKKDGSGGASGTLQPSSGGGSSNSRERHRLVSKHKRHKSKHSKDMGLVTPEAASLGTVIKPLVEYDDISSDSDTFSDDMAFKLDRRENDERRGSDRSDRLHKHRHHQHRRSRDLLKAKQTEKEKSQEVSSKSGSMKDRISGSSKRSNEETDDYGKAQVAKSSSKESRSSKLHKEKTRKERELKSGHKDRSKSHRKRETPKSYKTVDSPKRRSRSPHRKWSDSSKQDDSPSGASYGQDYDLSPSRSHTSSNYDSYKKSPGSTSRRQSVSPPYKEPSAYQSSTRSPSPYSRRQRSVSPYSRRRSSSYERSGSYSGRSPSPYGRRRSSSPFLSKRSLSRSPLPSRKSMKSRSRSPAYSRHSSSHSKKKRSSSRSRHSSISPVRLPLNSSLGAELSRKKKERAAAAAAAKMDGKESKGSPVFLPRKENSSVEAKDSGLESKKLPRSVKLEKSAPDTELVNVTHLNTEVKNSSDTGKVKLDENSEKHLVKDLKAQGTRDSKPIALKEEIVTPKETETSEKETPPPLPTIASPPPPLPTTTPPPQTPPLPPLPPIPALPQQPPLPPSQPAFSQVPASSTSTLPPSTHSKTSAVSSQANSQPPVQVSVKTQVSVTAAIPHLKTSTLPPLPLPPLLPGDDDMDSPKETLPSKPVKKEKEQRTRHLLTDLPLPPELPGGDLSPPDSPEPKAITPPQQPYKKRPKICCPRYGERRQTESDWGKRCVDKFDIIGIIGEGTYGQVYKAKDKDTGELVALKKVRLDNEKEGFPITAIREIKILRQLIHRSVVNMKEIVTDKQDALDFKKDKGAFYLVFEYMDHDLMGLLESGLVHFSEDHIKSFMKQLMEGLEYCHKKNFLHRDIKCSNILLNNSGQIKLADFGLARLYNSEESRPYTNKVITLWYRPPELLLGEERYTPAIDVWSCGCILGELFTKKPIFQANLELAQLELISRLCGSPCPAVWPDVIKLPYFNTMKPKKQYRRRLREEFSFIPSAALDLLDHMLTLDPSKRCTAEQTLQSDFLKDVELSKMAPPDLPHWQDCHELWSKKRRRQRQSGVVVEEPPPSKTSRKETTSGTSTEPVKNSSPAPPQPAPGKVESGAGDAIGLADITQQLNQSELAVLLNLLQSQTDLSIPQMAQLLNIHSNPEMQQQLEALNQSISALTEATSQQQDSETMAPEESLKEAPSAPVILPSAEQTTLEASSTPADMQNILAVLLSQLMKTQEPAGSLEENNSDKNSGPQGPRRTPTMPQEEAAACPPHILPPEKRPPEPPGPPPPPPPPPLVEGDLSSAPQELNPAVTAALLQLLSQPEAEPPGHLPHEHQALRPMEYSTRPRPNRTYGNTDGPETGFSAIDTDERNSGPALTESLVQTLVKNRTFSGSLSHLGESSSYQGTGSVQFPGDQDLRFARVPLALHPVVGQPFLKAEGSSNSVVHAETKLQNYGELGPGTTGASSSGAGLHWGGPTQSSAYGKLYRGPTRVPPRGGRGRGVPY

CDK4/Cyclin D3 = CDK4/Cyclin D3 (Homo sapiens, UniProt P11802); experiment: Inhibition of human CDK4/CyclinD3 by enzymatic radiometric assay; type: protein-complex assay
CDK4/Cyclin D3, sequence (P11802 whole entry): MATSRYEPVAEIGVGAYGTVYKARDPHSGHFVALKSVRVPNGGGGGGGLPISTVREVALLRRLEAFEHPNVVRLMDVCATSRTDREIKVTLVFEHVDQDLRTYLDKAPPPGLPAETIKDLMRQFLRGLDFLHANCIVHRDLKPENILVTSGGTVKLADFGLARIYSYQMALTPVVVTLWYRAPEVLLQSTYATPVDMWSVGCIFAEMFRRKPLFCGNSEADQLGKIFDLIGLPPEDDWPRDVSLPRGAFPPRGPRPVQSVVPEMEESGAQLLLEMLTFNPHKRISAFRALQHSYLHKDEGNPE
CDK4/Cyclin D3, sequence (P30281 whole entry, further chain): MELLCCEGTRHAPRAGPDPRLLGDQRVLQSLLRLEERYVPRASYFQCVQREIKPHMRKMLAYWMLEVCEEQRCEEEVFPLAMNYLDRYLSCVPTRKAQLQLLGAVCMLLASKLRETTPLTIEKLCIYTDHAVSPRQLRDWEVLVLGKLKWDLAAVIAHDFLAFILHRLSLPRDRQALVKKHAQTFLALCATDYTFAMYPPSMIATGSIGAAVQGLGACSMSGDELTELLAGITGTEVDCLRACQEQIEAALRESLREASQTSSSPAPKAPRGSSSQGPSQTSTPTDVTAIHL
Summary of the method: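 CDK4 activity measured with the Eurofins KinaseProfiler. IC50 and inhibition values are means of two independent experiments.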

T47D [6] = experiment: Induction of cell cycle arrest in human T47D cells assessed as increase in G0/G1 phase accumulation at 0.1 to 1 uM incubated for 24 hrs by flow cytometry; type: functional, cell-based
Summary of the method: (§2)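 Cells were treated for 24 h with compound at 0.1, 0.5 and 1 µM, with LEE011 or vehicle (DMSO) alongside. Cell-cycle phase distribution was then determined by flow cytometry.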

T47D [7] = experiment: Induction of cell cycle arrest in human T47D cells assessed as increase in G2 phase accumulation at 0.1 to 1 uM incubated for 24 hrs by flow cytometry; type: functional, cell-based; summary of the method: as §2
T47D [8] = experiment: Inhibition of cell migration of human T47D cells at 0.5 to 5 uM incubated for 16 hrs by transwell cell migration assay; type: functional, cell-based
Summary of the method: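 T47D cells were assayed by transwell migration. After 16 h incubation, migrated cells were counted by microscope in five random fields per chamber.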

T47D [9] = experiment: Induction of apoptosis in human T47D cells assessed as viable cells level at 5 uM incubated for 48 hrs by annexin V-FITC and propidium iodide staining based flow cytometry (reference value: 96%); type: functional
T47D [10] = experiment: Induction of apoptosis in human T47D cells assessed as late apoptotic cells level at 5 uM incubated for 48 hrs by annexin V-FITC and propidium iodide staining based flow cytometry (reference value: 0.48%); type: functional
T47D [11] = experiment: Induction of apoptosis in human T47D cells assessed as late apoptotic cells level at 0.25 uM incubated for 48 hrs by annexin V-FITC and propidium iodide staining based flow cytometry (reference value: 0.48%); type: functional
T47D [12] = experiment: Induction of apoptosis in human T47D cells assessed as early apoptotic cells level at 0.5 uM incubated for 48 hrs by annexin V-FITC and propidium iodide staining based flow cytometry (reference value: 0.75%); type: functional
T47D [13] = experiment: Induction of apoptosis in human T47D cells assessed as late apoptotic cells level at 0.5 uM incubated for 48 hrs by annexin V-FITC and propidium iodide staining based flow cytometry (reference value: 0.48%); type: functional
T47D [14] = experiment: Induction of apoptosis in human T47D cells assessed as necrotic cells level at 0.5 uM incubated for 48 hrs by annexin V-FITC and propidium iodide staining based flow cytometry (reference value: 2.79%); type: functional
T47D [15] = experiment: Induction of apoptosis in human T47D cells assessed as early apoptotic cells level at 1 uM incubated for 48 hrs by annexin V-FITC and propidium iodide staining based flow cytometry (reference value: 0.75%); type: functional
T47D [16] = experiment: Induction of apoptosis in human T47D cells assessed as late apoptotic cells level at 1 uM incubated for 48 hrs by annexin V-FITC and propidium iodide staining based flow cytometry (reference value: 0.48%); type: functional
A549 = experiment: Growth inhibition of human A549 cells incubated for 72 hrs at 1 uM by CCK8 assay; type: functional; conditions: A549, 72 h, read-out: GI
Summary of the method: (§3)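 CCK8 viability assay on a panel of human cancer cell lines, with an initial screen at fixed concentrations of 1 µM and 10 µM.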

NCI-H460 = experiment: Growth inhibition of human H460 cells incubated for 72 hrs at 10 uM by CCK8 assay; type: functional; conditions: NCI-H460, 72 h, read-out: GI; summary of the method: as §3
OVCAR-5 = experiment: Growth inhibition of human OVCAR5 cells incubated for 72 hrs at 1 uM by CCK8 assay; type: functional; conditions: OVCAR-5, 72 h, read-out: GI; summary of the method: as §3
SiHa = experiment: Growth inhibition of human SiHa cells incubated for 72 hrs at 1 uM by CCK8 assay; type: functional; conditions: read-out: GI; summary of the method: as §3
[17] = target: Vascular endothelial growth factor receptor 2 (Homo sapiens, UniProt P35968); experiment: Inhibition of human VEGFR2 by enzymatic radiometric assay
Summary of the method: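 IC50 was determined through a commercial kinase profiling service. Values are the mean of two independent experiments.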

- inhibition [1]: 102%
- IC50 (NCI-H1299): 221 nM
- inhibition [2]: 65%
- inhibition [3]: 81%
- inhibition [4]: 7%
- inhibition [5]: 24%
- IC50 (CDK4/Cyclin D3): 142 nM
- IC50 [17]: > 10000 nM
Structure (SMILES): CN(C)C(=O)c1cc2cnc(Nc3ccc(NC(=O)C4(C(=O)Nc5ccc(F)cc5)CC4)cc3)nc2n1C1CCCC1
- Activity (T47D [6]): Active
- Activity (T47D [7]): Active
- inhibition (T47D [8]): Active
- Activity (T47D [9]): 85%
- Activity (T47D [10]): 5.29%
- Activity (T47D [11]): 3.28%
- Activity (T47D [12]): 0.65%
- Activity (T47D [13]): 3.58%
- Activity (T47D [14]): 2.69%
- Activity (T47D [15]): 3.16%
- Activity (T47D [16]): 4.98%
- inhibition of growth at 1 µM (A549): 86.6%
- inhibition of growth at 10 µM (NCI-H460): 102%
- inhibition of growth at 1 µM (OVCAR-5): 65.4%
- inhibition of growth at 1 µM (SiHa): 36.5%
